Reference: ChEMBL document CHEMBL1177857, “Functionalized aurones as inducers of NAD(P)H:quinone oxidoreductase 1 that activate AhR/XRE and Nrf2/ARE signaling pathways: synthesis, evaluation and SAR” (Eur J Med Chem, 2010)

Experiments:
[1] = Induction of NQO1 activity in mouse Hepa-1c1c7 cells at 5 uM after 48 hrs relative to control
[2] = Cytotoxicity against mouse Hepa-1c1c7 cells assessed as cell survival at 5 uM after 48 hrs by MTT assay; assay type: cell-based; settings: read-out: Activity
How it was run: (§1)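 MTT (0.5 mg/ml) added for 3 h at 37 °C, formazan dissolved in DMSO and read at 590 nm. Survival (%) = (A treated − A blank)/(A untreated − A blank) × 100.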

[3] = Cytotoxicity against mouse Hepa-1c1c7 cells assessed as cell survival at 25 uM after 48 hrs by MTT assay; assay type: cell-based; settings: read-out: Activity
How it was run: as §1

[4] = Induction of NQO1 activity in mouse Hepa-1c1c7 cells at 25 uM after 48 hrs relative to control

## COc1cc(OC)c2c(c1)O/C(=C\c1ccc(O)cc1)C2=O
[1]
  fold change (FC): 1.18
[2]
  viability at 48 h, 5 µM: 94%
[3]
  viability at 48 h, 25 µM: 89%
[4]
  fold change (FC): 1.29

## O=C1Oc2ccc(O)cc2/C1=C/c1ccc(F)cc1
[1]
  fold change (FC): 1.2
[2]
  viability at 48 h, 5 µM: 101%
[3]
  viability at 48 h, 25 µM: 121%
[4]
  fold change (FC): 1.23

## COc1cc(OC)c2c(c1)O/C(=C\c1ccc(C#N)cc1)C2=O
[1]
  fold change (FC): 1.36
[2]
  viability at 48 h, 5 µM: 91%
[3]
  viability at 48 h, 25 µM: 95%
[4]
  fold change (FC): 1.37

## COc1cccc(/C=C2\Oc3ccc(O)cc3C2=O)c1
[1]
  fold change (FC): 1.19
[2]
  viability at 48 h, 5 µM: 104%
[3]
  viability at 48 h, 25 µM: 110%
[4]
  fold change (FC): 1.18

## O=C1/C(=C/c2ccc(O)cc2)Oc2ccc(O)cc21
[1]
  fold change (FC): 1.22
[4]
  fold change (FC): 0.94

## COc1cc(/C=C2\Oc3cc(O)cc(O)c3C2=O)cc(OC)c1OC
[1]
  fold change (FC): 1.47
[2]
  viability at 48 h, 5 µM: 99%
[3]
  viability at 48 h, 25 µM: 94%
[4]
  fold change (FC): 1.6

## Cc1ccc(/C=C2\Oc3ccc(O)cc3C2=O)cc1
[1]
  fold change (FC): 1.14
[4]
  fold change (FC): 1.36

## O=C1/C(=C/c2ccccc2Cl)Oc2cc(O)ccc21
[1]
  fold change (FC): 1.02
[2]
  viability at 48 h, 5 µM: 120%
[3]
  viability at 48 h, 25 µM: 117%
[4]
  fold change (FC): 1.3

## Cc1ccc(/C=C2\Oc3cc(O)ccc3C2=O)cc1
[1]
  fold change (FC): 1.59
[2]
  viability at 48 h, 5 µM: 98%
[3]
  viability at 48 h, 25 µM: 100%
[4]
  fold change (FC): 0.9

## O=C1/C(=C/c2ccccc2)Oc2cc(O)cc(O)c21
[1]
  fold change (FC): 1.39
[2]
  viability at 48 h, 5 µM: 110%
[3]
  viability at 48 h, 25 µM: 100%
[4]
  fold change (FC): 1.3

## COc1cc(OC)c2c(c1)O/C(=C\c1cnc3ccccc3c1)C2=O
[1]
  fold change (FC): 1.79
[2]
  viability at 48 h, 5 µM: 93%
[3]
  viability at 48 h, 25 µM: 97%
[4]
  fold change (FC): 1.5

## COc1ccccc1/C=C1\Oc2cc(O)ccc2C1=O
[1]
  fold change (FC): 0.46
[2]
  viability at 48 h, 5 µM: 95%
[3]
  viability at 48 h, 25 µM: 96%
[4]
  fold change (FC): 0.61

## O=C1Oc2ccc(O)cc2/C1=C/c1ccccc1F
[1]
  fold change (FC): 1.05
[2]
  viability at 48 h, 5 µM: 102%
[3]
  viability at 48 h, 25 µM: 114%
[4]
  fold change (FC): 1.34

## O=C1/C(=C/c2ccccc2)Oc2ccc(O)cc21
[1]
  fold change (FC): 2.28

## COc1ccc(/C=C2\Oc3cc(O)ccc3C2=O)cc1
[1]
  fold change (FC): 1.19
[2]
  viability at 48 h, 5 µM: 91%
[3]
  viability at 48 h, 25 µM: 95%
[4]
  fold change (FC): 1.5

## COc1cc(OC)c2c(c1)OC(=O)/C2=C\c1ccc(Cl)cc1
[1]
  fold change (FC): 1.42
[2]
  viability at 48 h, 5 µM: 115%
[3]
  viability at 48 h, 25 µM: 110%
[4]
  fold change (FC): 1.9

## N#Cc1ccc(/C=C2\Oc3cc(O)ccc3C2=O)cc1
[1]
  fold change (FC): 1.15
[2]
  viability at 48 h, 5 µM: 94%
[3]
  viability at 48 h, 25 µM: 90%
[4]
  fold change (FC): 1.31

## O=C1/C(=C/c2ccccc2Cl)Oc2ccccc21
[1]
  fold change (FC): 0.92
[2]
  viability at 48 h, 5 µM: 111%
[3]
  viability at 48 h, 25 µM: 98%
[4]
  fold change (FC): 1.17

## O=C1Oc2ccc(O)cc2/C1=C/c1ccc(O)cc1
[1]
  fold change (FC): 1.3
[2]
  viability at 48 h, 5 µM: 111%
[3]
  viability at 48 h, 25 µM: 101%
[4]
  fold change (FC): 1.6

## COc1cc(OC)c2c(c1)O/C(=C\c1ccc(C(F)(F)F)cc1)C2=O
[1]
  fold change (FC): 1.08
[2]
  viability at 48 h, 5 µM: 90%
[3]
  viability at 48 h, 25 µM: 93%
[4]
  fold change (FC): 0.83

## O=C1Oc2ccc(O)cc2/C1=C/c1ccccc1Cl
[1]
  fold change (FC): 1.02
[2]
  viability at 48 h, 5 µM: 93%
[3]
  viability at 48 h, 25 µM: 87%
[4]
  fold change (FC): 1.3

## Cc1ccc(/C=C2\Oc3cc(O)cc(O)c3C2=O)cc1
[1]
  fold change (FC): 1.38
[2]
  viability at 48 h, 5 µM: 103%
[3]
  viability at 48 h, 25 µM: 95%
[4]
  fold change (FC): 1.49

## COc1cc(OC)c2c(c1)OC(Cc1ccccc1)C2=O (centres undefined)
[1]
  fold change (FC): 1.46
[2]
  viability at 48 h, 5 µM: 95%

## N#Cc1ccc(/C=C2\Oc3cc(O)cc(O)c3C2=O)cc1
[1]
  fold change (FC): 1.14
[2]
  viability at 48 h, 5 µM: 115%
[3]
  viability at 48 h, 25 µM: 102%
[4]
  fold change (FC): 1.35

## COc1cccc(/C=C2\Oc3cc(O)ccc3C2=O)c1
[1]
  fold change (FC): 1.22
[2]
  viability at 48 h, 5 µM: 85%
[3]
  viability at 48 h, 25 µM: 84%
[4]
  fold change (FC): 1.01

## O=C1/C(=C/c2ccccc2)Oc2cc(O)ccc21
[1]
  fold change (FC): 1.14
[2]
  viability at 48 h, 5 µM: 115%
[3]
  viability at 48 h, 25 µM: 110%
[4]
  fold change (FC): 1.85

## COc1cccc(/C=C2\Oc3cc(OC)cc(OC)c3C2=O)c1
[1]
  fold change (FC): 0.91
[2]
  viability at 48 h, 5 µM: 100%
[3]
  viability at 48 h, 25 µM: 103%
[4]
  fold change (FC): 1.59

## COc1cc(OC)c2c(c1)O/C(=C\c1ccc(O)cc1O)C2=O
[1]
  fold change (FC): 1.03
[2]
  viability at 48 h, 5 µM: 51%
[4]
  fold change (FC): 1.4

## COc1ccccc1/C=C1\Oc2cc(O)cc(O)c2C1=O
[1]
  fold change (FC): 1.48
[2]
  viability at 48 h, 5 µM: 103%
[3]
  viability at 48 h, 25 µM: 100%
[4]
  fold change (FC): 1.52

## COc1cc(OC)c2c(c1)O/C(=C\c1ccc(Cl)cc1)C2=O
[1]
  fold change (FC): 2.13
[2]
  viability at 48 h, 5 µM: 93%

## COc1cc(OC)c2c(c1)O/C(=C\c1cccnc1)C2=O
[1]
  fold change (FC): 1.8
[2]
  viability at 48 h, 5 µM: 94%
[3]
  viability at 48 h, 25 µM: 98%
[4]
  fold change (FC): 1.9

## COc1cc(OC)c2c(c1)OC(=O)/C2=C\c1ccccc1O
[1]
  fold change (FC): 1.49
[2]
  viability at 48 h, 5 µM: 121%
[3]
  viability at 48 h, 25 µM: 89%
[4]
  fold change (FC): 1.1

## O=C1/C(=C/c2cccc(O)c2)Oc2cc(O)cc(O)c21
[1]
  fold change (FC): 1.6
[2]
  viability at 48 h, 5 µM: 111%
[3]
  viability at 48 h, 25 µM: 106%
[4]
  fold change (FC): 1.58

## O=C1Oc2ccc(O)cc2/C1=C/c1ccccc1
[1]
  fold change (FC): 1.15
[2]
  viability at 48 h, 5 µM: 89%
[3]
  viability at 48 h, 25 µM: 94%
[4]
  fold change (FC): 1.37

## COc1ccc(/C=C2\C(=O)Oc3ccc(O)cc32)cc1
[1]
  fold change (FC): 1.35
[2]
  viability at 48 h, 5 µM: 110%
[3]
  viability at 48 h, 25 µM: 118%
[4]
  fold change (FC): 1.71

## COc1ccccc1/C=C1\C(=O)Oc2ccc(O)cc21
[1]
  fold change (FC): 1.01
[2]
  viability at 48 h, 5 µM: 92%
[3]
  viability at 48 h, 25 µM: 110%
[4]
  fold change (FC): 1.44

## O=C1/C(=C/c2ccc(Cl)cc2)Oc2ccc(O)cc21
[1]
  fold change (FC): 1.32
[4]
  fold change (FC): 1.18

## COc1ccc(/C=C2\Oc3cc(O)cc(O)c3C2=O)cc1
[1]
  fold change (FC): 1.15
[2]
  viability at 48 h, 5 µM: 109%
[3]
  viability at 48 h, 25 µM: 114%
[4]
  fold change (FC): 0.82

## COc1cc(OC)c2c(c1)O/C(=C\c1ccc([N+](=O)[O-])cc1)C2=O
[1]
  fold change (FC): 1.61
[2]
  viability at 48 h, 5 µM: 88%
[3]
  viability at 48 h, 25 µM: 88%
[4]
  fold change (FC): 1.6

## O=C1Oc2ccc(O)cc2/C1=C/c1cccc(O)c1
[1]
  fold change (FC): 1.64
[2]
  viability at 48 h, 5 µM: 95%
[3]
  viability at 48 h, 25 µM: 87%
[4]
  fold change (FC): 1.83

## O=C1Oc2ccc(O)cc2/C1=C/c1cccc(F)c1
[1]
  fold change (FC): 1.14
[2]
  viability at 48 h, 5 µM: 127%
[3]
  viability at 48 h, 25 µM: 120%
[4]
  fold change (FC): 1.32

## COc1cc(OC)c2c(c1)O/C(=C\c1ccccc1C)C2=O
[1]
  fold change (FC): 1.79
[2]
  viability at 48 h, 5 µM: 91%
[3]
  viability at 48 h, 25 µM: 87%
[4]
  fold change (FC): 1.42

## O=C1/C(=C/c2cccc(Cl)c2)Oc2cc(O)cc(O)c21
[1]
  fold change (FC): 1.45
[2]
  viability at 48 h, 5 µM: 96%
[3]
  viability at 48 h, 25 µM: 86%
[4]
  fold change (FC): 1.71

## N#Cc1ccc(/C=C2\Oc3ccc(O)cc3C2=O)cc1
[1]
  fold change (FC): 1.3
[4]
  fold change (FC): 1.25

## COc1ccc(/C=C2\Oc3ccc(O)cc3C2=O)cc1
[1]
  fold change (FC): 1
[4]
  fold change (FC): 1.17

## O=C1/C(=C/c2ccc(O)cc2)Oc2cc(O)ccc21
[2]
  viability at 48 h, 5 µM: 100%
[3]
  viability at 48 h, 25 µM: 98%
